PglD inh: blocks C. jejuni PglD acetyltransferase activity; inhibition, % at 12.5 µM; 360,000 compounds, 0.098% hits; purified PglD enzyme, DTNB colorimetric CoA detection; in the data active = inhibition above about 16%, passing the limit was not always enough
RAD54 branch: blocks human RAD54 Holliday junction branch migration | inhibition, % at 10.4 µM | 360,000 compounds, 0.14% hits | AID 602329 | FAM/BHQ fluorescence | Q92698;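 active = mean normalized replicate activity at least 40 and at least half of replicates scoring 40 or more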;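 note: inhibitors cause a drop in the FAM fluorescence signal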
Ecoli rRNA inh: inhibitors of bacterial rRNA selective over humanized ribosomes | E. coli WT GFP vs humanized-ribosome RFP mutants, fluorescence, 24 h; active compounds read low; DMSO median 0, no signal -100 | GFP signal change (wild-type ribosome), % (concentration not given with the values) | 350,000 compounds, 1.6% hits | AID 720706;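 active = significant combined selectivity score with lowered wild-type GFP, culture density cut under 30%, mutant RFP and density less affected; inactive = any of these conditions unmet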
RAD52 anneal inh: RAD52 (human) annealing inhibition | P43351 | recombinant RAD52 DNA annealing, FRET fluorescence | inhibition, % at 18.7 µM | 360,000 compounds, 0.46% hits;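 active = every replicate showing at least 50% inhibition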
Target sequence (P43351 whole entry, looked up): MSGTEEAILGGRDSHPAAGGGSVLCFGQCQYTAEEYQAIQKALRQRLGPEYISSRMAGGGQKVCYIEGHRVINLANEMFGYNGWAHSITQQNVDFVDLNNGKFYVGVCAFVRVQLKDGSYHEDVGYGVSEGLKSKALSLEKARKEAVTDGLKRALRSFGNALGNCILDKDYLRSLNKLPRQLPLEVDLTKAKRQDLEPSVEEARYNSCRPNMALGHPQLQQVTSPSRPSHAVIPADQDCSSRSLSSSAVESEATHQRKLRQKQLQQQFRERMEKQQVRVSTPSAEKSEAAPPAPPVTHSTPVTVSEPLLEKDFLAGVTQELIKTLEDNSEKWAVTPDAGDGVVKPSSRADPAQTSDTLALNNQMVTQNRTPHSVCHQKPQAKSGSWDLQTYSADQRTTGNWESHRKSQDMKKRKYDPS
Cneo AK release: Cryptococcus neoformans lysis via adenylate kinase release | 360,000 compounds, 0.2% hits | lysis activity, % at 15 µM | C. neoformans lysis, adenylate kinase release luminescence, 4 h; normalised: neutral wells 0, clomiphene wells 100;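 active = mean lysis activity across replicates of at least 80%, whatever share of replicates individually reach that level; inactive = mean lysis activity below 80%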
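Material: C. neoformans cells | Amount: Yeast cell density of 5 × 10^6 cells/mL | Medium: Fresh YPD growth medium | Dosing: Single dose | Times: Static 4 h at 37 °C with compound, 1 h detection | Detection: AK luminescence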
Hits are given with their value; – = inactive; · = not tested or not shown. Only some compounds are listed: those with a hit (about 1.9% of all), similar ones and a draw of the others.

SMILES	PglD inh	RAD54 branch	Ecoli rRNA inh	RAD52 anneal inh	Cneo AK release
O=C(Nc1ccc2c(c1)OCO2)N1C[C@@H]2N[C@H](C1)C2c1ccc(-c2ccccc2)cc1 (some centres not stated)	·	·	–	68	·
COc1ccc(CN(C)C[C@@H]2OCCCC[C@H](C)Oc3ccc(NC(=O)Nc4ccc(C(F)(F)F)cc4)cc3C(=O)N([C@@H](C)CO)C[C@H]2C)cc1	–	–	–	52	–
CCn1c(CCCOc2ccc(Cl)cc2Cl)n[nH]c1=S	–	–	-34	–	–
CO[C@H]1CN(C)C(=O)c2ccc(NC(=O)C3CC3)cc2OC[C@@H](C)N(C(=O)c2ccccc2F)C[C@@H]1C	–	–	–	–	–
C=CCNC(=S)Nc1ccc(N2CCOCC2)c(S(=O)(=O)Nc2ccccc2Cl)c1	–	–	-34	–	–
COCCNC(=O)C[C@H]1CC[C@@H]2[C@H](COC[C@@H](O)CN2C(=O)Nc2ccccc2OC)O1	–	–	–	–	–
COc1cc(C(=O)Nc2ccc(S(=O)(=O)Nc3cnc4ccccc4n3)cc2)cc(OC)c1OC	–	–	–	–	–
CNC(=O)NC(=O)C(C)OC(=O)c1ccc(Cl)c(S(=O)(=O)Nc2ccc(F)cc2)c1 (configuration not stated)	–	–	-26	–	–
COc1ccc(-n2c(C)c(C(C)=O)c3cc(OC(C)=O)ccc32)cc1	–	–	-24	–	–
CC1(c2ccc(OCC#N)cc2)C=C(c2ccc(OCC#N)cc2)n2nc(C(F)(F)F)nc2N1 (configuration not stated)	·	·	-27	–	·
CCOc1ccc(/C=C2\SC(=S)N(CCCC(=O)NCCCN3CCOCC3)C2=O)cc1	–	–	-20.7	–	–
CCS(=O)(=O)N1CC2(C1)[C@H](c1ccccc1)[C@H](CO)N2C(=O)C1CCCC1	·	·	–	–	·
C[C@@H]1CN([C@H](C)CO)C(=O)c2cc(NC(=O)CCCN(C)C)ccc2O[C@@H]1CN(C)S(=O)(=O)c1ccccc1	–	–	–	–	–
C[C@@H]1CN([C@@H](C)CO)C(=O)CCCn2cc(nn2)CO[C@@H]1CN(C)C(=O)NC1CCCC1	–	–	–	–	117
Cc1cccc(NC(=O)Nc2ccc(Cl)c(Cl)c2)n1	–	–	-26	–	–
Fc1ccc(-c2nnc(-c3ccc4ccccc4c3)o2)cc1	–	–	-6.9	–	–
Cc1ccc(Nc2nnc(C)c3ccccc23)c(C)c1	·	·	–	–	·
CCOC(=O)N/N=C/c1ccccc1OCc1ccc(Cl)cc1	·	·	-25.1	–	·
COC(=O)[C@@]1(Cc2ccccc2)[C@H]2C(=O)N(C)C(=O)[C@H]2[C@H]2CN=C(SCc3ccc(C#N)cc3)N21	–	–	-21.3	–	–
O=[N+]([O-])c1ccccc1CNC(Cc1ccccc1)c1ccccc1 (configuration not stated)	–	–	-30.1	–	–
O=C(N/N=C/C(Br)=C/c1ccccc1)C1CC1	·	·	–	–	·
CCO[C@@H]1OC(C(=O)NCc2ccccc2)=C[C@H](c2ccccc2)[C@H]1CCCO	–	–	–	–	–
Cc1ccc(C2(c3ccccc3)NC(=O)N(CC(=O)NC3(C#N)CCCC3)C2=O)cc1C (configuration not stated)	·	–	-28.0	–	–
CC1CCN(CCCn2c(SCC(=O)Nc3ccccc3Cl)nc3ccccc3c2=O)CC1	·	·	-33	–	·
C[C@@H]1CN([C@H](C)CO)C(=O)c2cc(N(C)C)ccc2O[C@@H](C)CCCCO[C@@H]1CN(C)Cc1ccc(C(F)(F)F)cc1	–	–	–	–	–
SMILES	PglD inh	RAD54 branch	Ecoli rRNA inh	RAD52 anneal inh	Cneo AK release
O=C(O)CCSc1nc2ccc(Br)cc2[nH]1	–	–	·	·	–
COc1cc(Br)cc(/C=N/N(CCO)C2=NS(=O)(=O)c3ccccc32)c1OC	–	–	-21.5	–	–
CCOC(=O)CSC1=C(C#N)C(c2sccc2C)C(C(C)=O)=C(C)N1 (configuration not stated)	·	·	-40	–	·
COc1ccc(NS(=O)(=O)c2cccc(Cl)c2Cl)cc1S(=O)(=O)N1CCCCC1	·	·	-35	–	·
CCOc1ccccc1N1CCN(C(=O)CCCc2nc3ccccc3s2)CC1	·	·	-29.6	–	·
COc1ccc(CN(C)C[C@H]2Oc3ccc(NC(=O)NC4CCCCC4)cc3C(=O)N([C@@H](C)CO)C[C@H]2C)cc1	–	–	–	–	–
Cc1ccc(CNS(=O)(=O)c2ccc3c(c2)NC(=O)C(C)S3)cc1 (configuration not stated)	–	–	-34	–	–
NC(=O)c1nnsc1Sc1c(C(N)=O)nnn1-c1cccc(N)c1	·	·	-27	–	·
Nc1cccc2c(O)cccc12	·	·	-27.9	–	·
Cc1ccccc1-c1ccc([C@@H]2[C@H]3CN(C(=O)c4cccnc4)CC(=O)N3[C@H]2CO)cc1	·	·	–	·	·
C[C@H]1CCCCO[C@H](CN(C)Cc2ccncc2)[C@@H](C)CN([C@@H](C)CO)C(=O)c2cc(NC(=O)Nc3ccc(C(F)(F)F)cc3)ccc2O1	–	–	–	56.6	–
O=C(C[C@@H]1CC[C@@H]2[C@H](COC[C@@H](O)CN2S(=O)(=O)c2ccc(F)cc2)O1)NCC1CC1	–	–	–	–	–
CN(C)S(=O)(=O)c1cccc(NC(=O)COC(=O)/C=C/c2ccc3c(c2)OCO3)c1	–	–	-27	–	–
C/C(=N\NC(=O)c1ccc(O)cc1)c1cccc(NC(=O)c2ccc(Cl)cc2)c1	–	–	-35	–	–
C[C@H]1CN([C@@H](C)CO)S(=O)(=O)c2ccc(C3=CCCCC3)cc2O[C@H]1CN(C)C(=O)Nc1ccc2c(c1)OCO2	–	–	–	–	–
C/C=C/c1ccc([C@H]2[C@@H](CO)N(S(C)(=O)=O)[C@H]2CNC(C)C)cc1	·	·	–	–	·
O=S(=O)(c1cccc(-c2csc(-c3ccccc3)n2)c1)N1CCOCC1	–	–	·	·	–
O=C(CNC(=O)c1cccs1)OCc1ccc(Cl)cc1	·	·	–	–	·
NCC[C@H]1CC[C@H](NS(=O)(=O)Cc2ccccc2)[C@@H](CO)O1	–	–	–	–	–
Cc1onc(-c2ccccc2Cl)c1C(=O)O/N=C(\N)c1ccccc1	–	–	–	–	–
Cc1ccccc1S(=O)(=O)N1CCCCN2[C@@H](CO)[C@@H](c3ccc(-c4ccccc4)cc3)[C@@H]2C1	–	–	·	–	–
CC(=O)N1CCN(CCS(=O)(=O)c2cc(Cl)ccc2Cl)CC1	·	·	–	–	·
CCC(=O)Nc1ccc2c(c1)C(=O)N(C)[C@H]1CC[C@H](CC(=O)NCCc3ccncc3)O[C@@H]1CO2	·	·	–	·	·
C[C@H](CO)N1C[C@H](C)[C@H](CN(C)S(C)(=O)=O)Oc2ccc(NC(=O)CCC(F)(F)F)cc2CC1=O	–	–	–	–	–
O=C(Nc1cc(F)ccc1F)N1C[C@@H]2[C@H](c3ccccc31)[C@H](CO)N2C(=O)c1ccccc1	–	–	–	–	–
COc1ccc(NC(=O)N(C)C[C@@H]2OCCCC[C@@H](C)Oc3ccc(NC(=O)Nc4ccc5c(c4)OCO5)cc3C(=O)N([C@@H](C)CO)C[C@H]2C)cc1	–	–	–	–	88
